In ChEMBL document CHEMBL3992522, “Antileishmanial Activity of Pyrazolopyridine Derivatives and Their Potential as an Adjunct Therapy with Miltefosine” (J Med Chem, 2017):
In brackets after ≈: the same amount, converted by molar mass. Activity calls are given as the source filed them. The calls are words filed in the database; no cut-off is given here.

How the values were obtained:
Type in all cases: functional
Leishmania donovani [1] = test: Antileishmanial activity against Leishmania donovani MHOM/IN/80/DD8 promastigote forms harboring luciferase gene after 72 hrs by Steady-Glo reagent based two fold dilution assay; conditions: MHOM/IN/80/DD8, 72 h
In short: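 Promastigotes or J774-resident amastigotes treated 72 h with six two-fold dilutions from 200 µM down to 6.25 µM. Luciferase RLU fitted by four-parameter Hill non-linear regression to derive the […] inhibitory concentration (MIC).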

Leishmania donovani [2] = test: Antileishmanial activity against Leishmania donovani MHOM/IN/80/DD8 amastigote forms harboring luciferase gene infected in mouse J774 cells at 50 uM up to 72 hrs by Giemsa staining based assay relative to control; conditions: MHOM/IN/80/DD8, J774, 72 h
In short: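 J774 macrophages in chamber slides infected with Dd8 promastigotes (1:10 cell:parasite in methods; 1:8 in legend) for 24 h, then treated 48 and 72 h. Cells methanol-fixed, stained with 20% Giemsa. Amastigotes per 100 macrophages counted against untreated infected controls.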

Leishmania donovani [3] = test: Antileishmanial activity against Leishmania donovani MHOM/IN/80/DD8 promastigote forms harboring luciferase gene at 6.25 to 12.5 uM up to 4 days by Steady-Glo reagent based luminescence assay
In short: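 Log-phase luciferase promastigotes at 1.0×10^6 at 24 °C, pH 7.4, given two-fold dilutions from 200 to 6.25 µM. RLU in lysed cultures measured daily for up to 4 days to plot growth curves. Three independent experiments.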

Leishmania donovani [4] = test: Antileishmanial activity against Leishmania donovani MHOM/IN/80/DD8 promastigote forms harboring luciferase gene at 50 uM up to 72 hrs by MTT assay relative to control; conditions: MHOM/IN/80/DD8, 72 h
Leishmania donovani [5] = test: Induction of apoptosis in Leishmania donovani MHOM/IN/80/DD8 promastigote forms assessed as late apoptotic cells at 50 uM after 48 hrs by Annexin V-FITC/propidium iodide staining based flow cytometry (reference value: 0.86%)

In the case of `COc1ccc(C2C3=C(CCC3=O)Nc3c2c(-c2c[nH]c4ccccc24)nn3-c2ccc(Cl)c(Cl)c2)cc1OC` (stereo not given), the MIC (Leishmania donovani [1]) is reported as 50 µM (≈ 28.6 µg/mL), the inhibition at 50 µM (Leishmania donovani [2]) is reported as over 93% and the Activity (Leishmania donovani [3]) is reported as “Active”. For the same molecule, the inhibition at 50 µM (Leishmania donovani [4]) was over 95% and the Activity (Leishmania donovani [5]) was 54.2%.
